Measured values published in ChEMBL document CHEMBL1142890, “Structure-antibacterial activity of arylcarbonyl- and arylsulfonyl-piperazine 5-triazolylmethyl oxazolidinones” (2007).
≈ marks a conversion by molar mass, not a printed value.

Key:
Staphylococcus aureus [1] = assay: Antimicrobial activity against methicillin-susceptible Staphylococcus aureus by agar dilution method; format: functional
Method in brief: (§1)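 Agar dilution per CLSI on Mueller-Hinton agar, test agents at 0.12 to 8 µg/ml; test compounds dissolved in 20% water in DMSO, linezolid in 40% water in ethanol, vancomycin in water. Clinical isolates inoculated at final 10^7 CFU/ml, incubated 35 °C for 18 h. MIC = lowest concentration completely inhibiting growth; reported as range across isolates.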

Streptococcus pneumoniae = assay: Antimicrobial activity against Streptococcus pneumoniae by agar dilution method; format: functional
Method in brief: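 Agar dilution per CLSI on Mueller–Hinton agar holding drug dilutions from 0.12 to 8 µg/ml. Staphylococci and enterococci tested on plain MH agar, S. pneumoniae on MH agar with 5% sheep blood. Test compounds dissolved in 20% water in DMSO. Inoculum 10⁷ CFU/ml, incubated 35 °C for 18 h. MIC was the lowest concentration giving complete growth inhibition.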

Staphylococcus aureus [2] = assay: Antimicrobial activity against methicillin-resistant Staphylococcus aureus by agar dilution method; format: functional; method in brief: as §1
Escherichia coli = assay: Antimicrobial activity against Escherichia coli ATCC 25922; format: functional
Staphylococcus [3] = assay: Antimicrobial activity against methicillin-susceptible coagulase-negative staphylococcus by agar dilution method; format: functional; method in brief: as §1
Haemophilus influenzae = assay: Antimicrobial activity against Haemophilus influenzae; format: functional
Enterococcus [4] = assay: Antimicrobial activity against vancomycin-resistant Enterococcus by agar dilution method; format: functional; method in brief: as §1
Staphylococcus aureus [5] = assay: Antimicrobial activity against Staphylococcus aureus ATCC 25923 by agar dilution method
Staphylococcus [6] = assay: Antimicrobial activity against methicillin-resistant coagulase-negative Staphylococcus by agar dilution method; format: functional; method in brief: as §1
Moraxella catarrhalis = assay: Antimicrobial activity against Moraxella catarrhalis; format: functional
Staphylococcus aureus [7] = assay: Antimicrobial activity against Staphylococcus aureus ATCC 25922 in presence of 50% human plasma […]; format: functional; details: ATCC 25923, Plasma, in the assay text read “ATCC 25923” for “ATCC 25922”
Method in brief: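 S. aureus ATCC 25923 tested in Mueller–Hinton broth supplemented with 50% human plasma. Test compounds dissolved in 20% water in DMSO. Inoculum 10⁷ CFU/ml, incubated 35 °C for 18 h. MIC was the lowest concentration completely inhibiting growth.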

Enterococcus [8] = assay: Antimicrobial activity against vancomycin-sensitive Enterococcus by agar dilution method; format: functional; method in brief: as §1

SMILES | MIC (Staphylococcus aureus [1]) | MIC (Streptococcus pneumoniae) | MIC (Staphylococcus aureus [2]) | MIC (Escherichia coli) | MIC (Staphylococcus [3]) | MIC (Haemophilus influenzae) | MIC (Enterococcus [4]) | MIC (Staphylococcus aureus [5]) | MIC (Staphylococcus [6]) | MIC (Moraxella catarrhalis) | MIC (Staphylococcus aureus [7]) | MIC (Enterococcus [8])
O=C(c1ccncc1)N1CCN(c2ccc(N3C[C@H](Cn4ccnn4)OC3=O)cc2F)CC1 | 0.5 µg/mL (≈ 1.11 µM) | 1 µg/mL (≈ 2.22 µM) | 0.5 µg/mL (≈ 1.11 µM) | ≥ 8 µg/mL | 0.25 µg/mL (≈ 0.554 µM) | ≥ 8 µg/mL | 0.5 µg/mL (≈ 1.11 µM) | 1 µg/mL (≈ 2.22 µM) | 0.5 µg/mL (≈ 1.11 µM) | ≥ 8 µg/mL | 8 µg/mL | 1 µg/mL (≈ 2.22 µM)
Cc1ccc(S(=O)(=O)N2CCN(c3ccc(N4C[C@H](Cn5ccnn5)OC4=O)cc3F)CC2)cc1 | > 8 µg/mL | 2 µg/mL (≈ 4 µM) | – | ≥ 8 µg/mL | > 8 µg/mL | ≥ 8 µg/mL | – | > 8 µg/mL | – | ≥ 8 µg/mL | > 8 µg/mL | > 8 µg/mL
Cc1cccc(C(=O)N2CCN(c3ccc(N4C[C@H](Cn5ccnn5)OC4=O)cc3F)CC2)c1 | 0.25 µg/mL (≈ 0.538 µM) | 1 µg/mL (≈ 2.15 µM) | 0.25 µg/mL (≈ 0.538 µM) | ≥ 8 µg/mL | 0.25 µg/mL (≈ 0.538 µM) | ≥ 8 µg/mL | 0.5 µg/mL (≈ 1.08 µM) | 0.5 µg/mL (≈ 1.08 µM) | 0.25 µg/mL (≈ 0.538 µM) | ≥ 8 µg/mL | 8 µg/mL | 0.5 µg/mL (≈ 1.08 µM)
O=C(/C=C/c1ccccc1)N1CCN(c2ccc(N3C[C@H](Cn4ccnn4)OC3=O)cc2F)CC1 | 0.25 µg/mL (≈ 0.525 µM) | 1 µg/mL (≈ 2.1 µM) | 0.25 µg/mL (≈ 0.525 µM) | ≥ 8 µg/mL | 0.25 µg/mL (≈ 0.525 µM) | ≥ 8 µg/mL | 0.25 µg/mL (≈ 0.525 µM) | 0.5 µg/mL (≈ 1.05 µM) | 0.25 µg/mL (≈ 0.525 µM) | ≥ 8 µg/mL | > 8 µg/mL | 0.5 µg/mL (≈ 1.05 µM)
O=C(c1ccccc1F)N1CCN(c2ccc(N3C[C@H](Cn4ccnn4)OC3=O)cc2F)CC1 | 0.25 µg/mL (≈ 0.534 µM) | 1 µg/mL (≈ 2.13 µM) | 0.25 µg/mL (≈ 0.534 µM) | ≥ 8 µg/mL | 0.25 µg/mL (≈ 0.534 µM) | ≥ 8 µg/mL | 0.5 µg/mL (≈ 1.07 µM) | 0.5 µg/mL (≈ 1.07 µM) | 0.25 µg/mL (≈ 0.534 µM) | ≥ 8 µg/mL | 8 µg/mL | 0.5 µg/mL (≈ 1.07 µM)
O=C(Cc1ccccc1)N1CCN(c2ccc(N3C[C@H](Cn4ccnn4)OC3=O)cc2F)CC1 | 0.5 µg/mL (≈ 1.08 µM) | 0.5 µg/mL (≈ 1.08 µM) | 0.5 µg/mL (≈ 1.08 µM) | ≥ 8 µg/mL | 0.5 µg/mL (≈ 1.08 µM) | ≥ 8 µg/mL | 1 µg/mL (≈ 2.15 µM) | 2 µg/mL (≈ 4.31 µM) | 0.5 µg/mL (≈ 1.08 µM) | ≥ 8 µg/mL | 4 µg/mL | 0.5 µg/mL (≈ 1.08 µM)
O=C(c1ccc(Cl)cc1)N1CCN(c2ccc(N3C[C@H](Cn4ccnn4)OC3=O)cc2F)CC1 | 0.25 µg/mL (≈ 0.516 µM) | 1 µg/mL (≈ 2.06 µM) | 0.25 µg/mL (≈ 0.516 µM) | ≥ 8 µg/mL | 0.12 µg/mL (≈ 0.247 µM) | ≥ 8 µg/mL | 0.5 µg/mL (≈ 1.03 µM) | 0.5 µg/mL (≈ 1.03 µM) | 0.12 µg/mL (≈ 0.247 µM) | ≥ 8 µg/mL | 8 µg/mL | 0.5 µg/mL (≈ 1.03 µM)
O=C1O[C@@H](Cn2ccnn2)CN1c1ccc(N2CCN(S(=O)(=O)c3ccccc3)CC2)c(F)c1 | 0.5 µg/mL (≈ 1.03 µM) | 1 µg/mL (≈ 2.06 µM) | 0.5 µg/mL (≈ 1.03 µM) | ≥ 8 µg/mL | 0.5 µg/mL (≈ 1.03 µM) | ≥ 8 µg/mL | 0.5 µg/mL (≈ 1.03 µM) | 2 µg/mL (≈ 4.11 µM) | 0.5 µg/mL (≈ 1.03 µM) | ≥ 8 µg/mL | 8 µg/mL | 2 µg/mL (≈ 4.11 µM)
O=C(c1cccc([N+](=O)[O-])c1)N1CCN(c2ccc(N3C[C@H](Cn4ccnn4)OC3=O)cc2F)CC1 | 0.25 µg/mL (≈ 0.505 µM) | 0.25 µg/mL (≈ 0.505 µM) | 0.25 µg/mL (≈ 0.505 µM) | ≥ 8 µg/mL | 0.5 µg/mL (≈ 1.01 µM) | ≥ 8 µg/mL | 0.5 µg/mL (≈ 1.01 µM) | 2 µg/mL (≈ 4.04 µM) | 0.25 µg/mL (≈ 0.505 µM) | ≥ 8 µg/mL | 2 µg/mL | 0.5 µg/mL (≈ 1.01 µM)
COc1cccc(C(=O)N2CCN(c3ccc(N4C[C@H](Cn5ccnn5)OC4=O)cc3F)CC2)c1 | 0.25 µg/mL (≈ 0.52 µM) | 0.25 µg/mL (≈ 0.52 µM) | 0.25 µg/mL (≈ 0.52 µM) | ≥ 8 µg/mL | 0.25 µg/mL (≈ 0.52 µM) | ≥ 8 µg/mL | 0.5 µg/mL (≈ 1.04 µM) | 2 µg/mL (≈ 4.16 µM) | 0.25 µg/mL (≈ 0.52 µM) | ≥ 8 µg/mL | 4 µg/mL | 0.5 µg/mL (≈ 1.04 µM)
O=C(c1ccccc1Cl)N1CCN(c2ccc(N3C[C@H](Cn4ccnn4)OC3=O)cc2F)CC1 | 0.5 µg/mL (≈ 1.03 µM) | 4 µg/mL (≈ 8.25 µM) | 0.5 µg/mL (≈ 1.03 µM) | ≥ 8 µg/mL | 0.5 µg/mL (≈ 1.03 µM) | ≥ 8 µg/mL | 0.5 µg/mL (≈ 1.03 µM) | 1 µg/mL (≈ 2.06 µM) | 0.5 µg/mL (≈ 1.03 µM) | ≥ 8 µg/mL | 8 µg/mL | 0.5 µg/mL (≈ 1.03 µM)
O=C(c1cccnc1Cl)N1CCN(c2ccc(N3C[C@H](Cn4ccnn4)OC3=O)cc2F)CC1 | 0.5 µg/mL (≈ 1.03 µM) | 1 µg/mL (≈ 2.06 µM) | 0.5 µg/mL (≈ 1.03 µM) | ≥ 8 µg/mL | 0.5 µg/mL (≈ 1.03 µM) | ≥ 8 µg/mL | 1 µg/mL (≈ 2.06 µM) | 2 µg/mL (≈ 4.12 µM) | 0.5 µg/mL (≈ 1.03 µM) | ≥ 8 µg/mL | 4 µg/mL | 1 µg/mL (≈ 2.06 µM)
